Results from ChEMBL document CHEMBL1123732, “Flavones. 1. Synthesis and antihypertensive activity of (3-phenylflavonoxy)propanolamines without beta-adrenoceptor antagonism” (J Med Chem, 1987).
The source made the active and inactive calls. The rule behind the calls is not given here.

Assays:
Rattus norvegicus [1] = assay: Percentage of fall in systolic blood pressure (SBP) at the following hours after dosing at 17 mg/kg (po) at 24 hr in spontaneously hypertensive rats(SHR);NS means not significant; assay type: functional, organism-based; parameters: dose 17 mg/kg; conditions: Artery
Method in brief: (§1)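 Male spontaneously hypertensive rats (Wistar-Kyoto strain), unanesthetized, dosed orally; systolic pressure measured by indirect tail cuff. Before each reading, rats warmed at 35-37 °C for 15-20 min to dilate the caudal artery. Five rats per treatment group; result is percentage fall in systolic pressure versus untreated control. Significance tested against control.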

Rattus norvegicus [2] = assay: Percentage of fall in systolic blood pressure (SBP) at the following hours after dosing at 8 mg/kg (po) at 5 hr in spontaneously hypertensive rats(SHR);NS means not significant; assay type: functional, organism-based; parameters: dose 8 mg/kg; conditions: Artery; method in brief: as §1
Rattus norvegicus [3] = assay: Percentage of fall in systolic blood pressure (SBP) at the following hours after dosing at 17 mg/kg (po) at 7.5 hr in spontaneously hypertensive rats(SHR); assay type: functional, Artery; method in brief: as §1
Rattus norvegicus [4] = assay: Percentage of fall in systolic blood pressure (SBP) at the following hours after dosing at 17 mg/kg (po) at 5 hr in spontaneously hypertensive rats(SHR); assay type: functional, Artery; method in brief: as §1
Rattus norvegicus [5] = assay: […] systolic blood pressure (SBP) for compound-treated group relative to the value for untreated control at 17 mg/kg dose (po) in spontaneously hypertensive rats(SHR); assay type: functional, Artery; method in brief: as §1
Rattus norvegicus [6] = assay: Percentage of fall in systolic blood pressure (SBP) at the following hours after dosing at 17 mg/kg (po) at 2 hr in spontaneously hypertensive rats(SHR); assay type: functional, Artery; method in brief: as §1
Rattus norvegicus [7] = assay: Percentage of fall in systolic blood pressure (SBP) at the following hours after dosing at 8 mg/kg (po) at 2 hr in spontaneously hypertensive rats(SHR); assay type: functional, Artery; method in brief: as §1
Rattus norvegicus [8] = assay: Percentage of fall in systolic blood pressure (SBP) at the following hours after dosing at 8 mg/kg (po) at 24 hr in spontaneously hypertensive rats(SHR);NS means not significant; assay type: functional, organism-based; parameters: dose 8 mg/kg; conditions: Artery; method in brief: as §1
Rattus norvegicus [9] = assay: Percentage of fall in systolic blood pressure (SBP) at the following hours after dosing at 8 mg/kg (po) at 7.5 hr in spontaneously hypertensive rats(SHR); assay type: functional, Artery; method in brief: as §1
Adrenergic receptor beta = Adrenergic receptor beta (Rattus norvegicus, UniProt P18090+P10608+P26255); assay: Evaluated for beta-receptor affinity, determined in rat brain membrane fraction with [3H]- dihydroalprenolol; assay type: cell membranes
Method in brief: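 Rat brain with cerebellum removed, homogenized in ice-cold 50 mM Tris-HCl pH 8.0 and spun at 50000g for 15 min, pellet washed once more the same way. Binding used 0.4-0.6 mg protein, 1 nM [3H]dihydroalprenolol, 50 mM Tris pH 8.0, and 5-10 competitor concentrations. IC50 read visually from a semilog plot; Ki from Cheng-Prusoff with KD approximately 1 nM.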

Rattus norvegicus [10] = assay: […] systolic blood pressure (SBP) for compound-treated group relative to the value for untreated control at 8 mg/kg dose (po) in spontaneously hypertensive rats(SHR); assay type: functional, Artery; method in brief: as §1
Rattus norvegicus [11] = assay: Evaluated for the percentage inhibition of the depressor response of isoproterenol (0.25 mg/kg, iv) in spontaneously hypertensive rats at 150 mg/kg perorally; NI means no inhibition at 10 mg/kg, iv; assay type: functional, organism-based
Method in brief: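 Male SHR, three per group, dosed orally 150 mg/kg as suspension in 4% Clearjel. At 4 h, anesthetized with sodium pentobarbital (45 mg/kg, ip); femoral artery and vein cannulated; arterial pressure monitored continuously. Isoproterenol given iv in 0.1 mL saline; depressor response compared with Clearjel vehicle-treated rats as percentage inhibition.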

Rattus norvegicus [12] = assay: Evaluated for the percentage inhibition of the depressor response of isoproterenol (0.25 mg/kg, iv) in spontaneously hypertensive rats at 150 mg/kg peroral dose
Rattus norvegicus [13] = assay: Percentage of fall in systolic blood pressure (SBP) at the following hours after dosing at 17 mg/kg (po) at 2 hr in spontaneously hypertensive rats(SHR); NS mmeans not significant; assay type: functional, organism-based; parameters: dose 17 mg/kg; conditions: Artery; method in brief: as §1
Rattus norvegicus [14] = assay: Percentage of fall in systolic blood pressure (SBP) at the following hours after dosing at 8 mg/kg (po) at 2 hr in spontaneously hypertensive rats(SHR); NS means not significant; assay type: functional, organism-based; parameters: dose 8 mg/kg; conditions: Artery; method in brief: as §1
Rattus norvegicus [15] = assay: Percentage of fall in systolic blood pressure (SBP) at the following hours after dosing at 17 mg/kg (po) at 24 hr in spontaneously hypertensive rats(SHR); assay type: functional, Artery; method in brief: as §1
Rattus norvegicus [16] = assay: Percentage of fall in systolic blood pressure (SBP) at the following hours after dosing at 8 mg/kg (po) at 5 hr in spontaneously hypertensive rats(SHR); assay type: functional, Artery; method in brief: as §1
Rattus norvegicus [17] = assay: Percentage of fall in systolic blood pressure (SBP) at the following hours after dosing at 8 mg/kg (po) at 24 hr in spontaneously hypertensive rats(SHR); assay type: functional, Artery; method in brief: as §1
Rattus norvegicus [18] = assay: Percentage of fall in systolic blood pressure (SBP) at the following hours after dosing at 75 mg/kg (po) at 5 hr in spontaneously hypertensive rats(SHR); assay type: functional, Artery; method in brief: as §1
Rattus norvegicus [19] = assay: Percentage of fall in systolic blood pressure (SBP) at the following hours after dosing at 75 mg/kg (po) at 2 hr in spontaneously hypertensive rats(SHR); NS means not significant; assay type: functional, organism-based; parameters: dose 75 mg/kg; conditions: Artery; method in brief: as §1
Rattus norvegicus [20] = assay: Percentage of fall in systolic blood pressure (SBP) at the following hours after dosing at 75 mg/kg (po) at 7.5 hr in spontaneously hypertensive rats(SHR); assay type: functional, Artery; method in brief: as §1
Rattus norvegicus [21] = assay: Percentage of fall in systolic blood pressure (SBP) at the following hours after dosing at 75 mg/kg (po) at 24 hr in spontaneously hypertensive rats(SHR); assay type: functional, Artery; method in brief: as §1
Rattus norvegicus [22] = assay: […] systolic blood pressure (SBP) for compound-treated group relative to the value for untreated control at 75 mg/kg dose (po) in spontaneously hypertensive rats(SHR); assay type: functional, Artery; method in brief: as §1
Rattus norvegicus [23] = assay: Evaluated for the percentage inhibition of the depressor response of isoproterenol (0.25 mg/kg, iv) in spontaneously hypertensive rats at 150 mg/kg peroral dose; NI means no inhibition at 10 mg/kg, iv
Rattus norvegicus [24] = assay: Percentage of fall in systolic blood pressure (SBP) at the following hours after dosing at 75 mg/kg (po) at 2 hr in spontaneously hypertensive rats(SHR):NS means not significant; assay type: functional, organism-based; parameters: dose 75 mg/kg; conditions: Artery; method in brief: as §1
Rattus norvegicus [25] = assay: Percentage of fall in systolic blood pressure (SBP) at the following hours after dosing at 75 mg/kg (po) at 7.5 hr in spontaneously hypertensive rats(SHR); NS means not significant; assay type: functional, organism-based; parameters: dose 75 mg/kg; conditions: Artery; method in brief: as §1
Rattus norvegicus [26] = assay: Percentage of fall in systolic blood pressure (SBP) at the following hours after dosing at 75 mg/kg (po) at 24 hr in spontaneously hypertensive rats(SHR); NS means not significant; assay type: functional, organism-based; parameters: dose 75 mg/kg; conditions: Artery; method in brief: as §1
Rattus norvegicus [27] = assay: Percentage of fall in systolic blood pressure (SBP) at the following hours after dosing at 75 mg/kg (po) at 5 hr in spontaneously hypertensive rats(SHR); NS means not significant; assay type: functional, organism-based; parameters: dose 75 mg/kg; conditions: Artery; method in brief: as §1
Rattus norvegicus [28] = assay: Percentage of fall in systolic blood pressure (SBP) at the following hours after dosing at 75 mg/kg (po) at 7.5 hr in spontaneously hypertensive rats(SHR) NS means not significant; assay type: functional, organism-based; parameters: dose 75 mg/kg; conditions: Artery; method in brief: as §1
Rattus norvegicus [29] = assay: Evaluated for the percentage inhibition of the depressor response of isoproterenol (0.25 mg/kg, iv) in spontaneously hypertensive rats at 150 mg/kg peroral dose;NI means no inhibition at 10 mg/kg, iv
Rattus norvegicus [30] = assay: Percentage of fall in systolic blood pressure (SBP) at the following hours after dosing at 75 mg/kg (po) at 2 hr in spontaneously hypertensive rats(SHR); assay type: functional, Artery; method in brief: as §1

For `O=c1c(-c2ccccc2)c(-c2ccccc2)oc2cc(OCC(O)CNC3CC3)ccc12` (configuration not stated), the “Decrease in SBP” value (Rattus norvegicus [1]) was “inactive”, the “Decrease in SBP” value (Rattus norvegicus [2]) was “inactive” and the “Decrease in SBP” value (Rattus norvegicus [3]) was 18%. The “Decrease in SBP” value (Rattus norvegicus [4]) was 23%, the SBP (Rattus norvegicus [5]) was 193 mmHg and the “Decrease in SBP” value (Rattus norvegicus [6]) was 10%. For the same compound, the “Decrease in SBP” value (Rattus norvegicus [7]) was 7%, the “Decrease in SBP” value (Rattus norvegicus [8]) was “inactive” and the “Decrease in SBP” value (Rattus norvegicus [9]) was 10%. For the same compound, the Ki (Adrenergic receptor beta) was over 0.00005 M, the SBP (Rattus norvegicus [10]) was 188 mmHg and the inhibition (Rattus norvegicus [11]) was “inactive”.
In the case of `CCCNCC(O)COc1ccc2c(=O)c(-c3ccccc3)c(-c3ccccc3)oc2c1` (configuration not stated), the inhibition (Rattus norvegicus [12]) is reported as “inactive”, the “Decrease in SBP” value (Rattus norvegicus [13]) is reported as “inactive” and the “Decrease in SBP” value (Rattus norvegicus [3]) is reported as 20%. The “Decrease in SBP” value (Rattus norvegicus [4]) was 11%, the SBP (Rattus norvegicus [5]) was 198 mmHg and the “Decrease in SBP” value (Rattus norvegicus [14]) was “inactive”. For the same compound, the “Decrease in SBP” value (Rattus norvegicus [15]) was 14%, the “Decrease in SBP” value (Rattus norvegicus [16]) was 12% and the “Decrease in SBP” value (Rattus norvegicus [9]) was 16%. For the same compound, the “Decrease in SBP” value (Rattus norvegicus [17]) was 10%, the Ki (Adrenergic receptor beta) was over 0.00005 M and the SBP (Rattus norvegicus [10]) was 191 mmHg.
`O=c1c(-c2ccccc2)c(-c2ccccc2)oc2cc(OCC(O)CNC3CCCCC3)ccc12` (configuration not stated) was tested, and the “Decrease in SBP” value (Rattus norvegicus [18]) was 10%, the “Decrease in SBP” value (Rattus norvegicus [19]) was “inactive” and the “Decrease in SBP” value (Rattus norvegicus [20]) was 13%. The “Decrease in SBP” value (Rattus norvegicus [21]) was 16% and the SBP (Rattus norvegicus [22]) was 216 mmHg.
`C=CCNCC(O)COc1ccc2c(=O)c(-c3ccccc3)c(-c3ccccc3)oc2c1` (configuration not stated) was tested, and the inhibition (Rattus norvegicus [23]) was “inactive”, the “Decrease in SBP” value (Rattus norvegicus [18]) was 10% and the “Decrease in SBP” value (Rattus norvegicus [20]) was 11%. For the same compound, the “Decrease in SBP” value (Rattus norvegicus [21]) was 9%, the “Decrease in SBP” value (Rattus norvegicus [24]) was “inactive” and the SBP (Rattus norvegicus [22]) was 197 mmHg.
`CCCCCCNCC(O)COc1ccc2c(=O)c(-c3ccccc3)c(-c3ccccc3)oc2c1.Cl` (configuration not stated) was tested, and the “Decrease in SBP” value (Rattus norvegicus [19]) was “inactive”, the “Decrease in SBP” value (Rattus norvegicus [25]) was “inactive” and the “Decrease in SBP” value (Rattus norvegicus [26]) was “inactive”. For the same compound, the “Decrease in SBP” value (Rattus norvegicus [27]) was “inactive” and the SBP (Rattus norvegicus [22]) was 200 mmHg.
`CC(C)(C)NCC(O)COc1ccc2c(=O)c(-c3ccccc3)c(-c3ccccc3)oc2c1.Cl` (configuration not stated) was tested, and the “Decrease in SBP” value (Rattus norvegicus [28]) was “inactive”, the “Decrease in SBP” value (Rattus norvegicus [19]) was “inactive” and the “Decrease in SBP” value (Rattus norvegicus [26]) was “inactive”. The “Decrease in SBP” value (Rattus norvegicus [27]) was “inactive”, the Ki (Adrenergic receptor beta) was over 0.00005 M and the SBP (Rattus norvegicus [22]) was 196 mmHg.
With `Cl.O=c1c(-c2ccccc2)c(-c2ccccc2)oc2cc(OCC(O)CNC3CCCC3)ccc12` (configuration not stated) the “Decrease in SBP” value (Rattus norvegicus [18]) was 23%, the “Decrease in SBP” value (Rattus norvegicus [20]) was 23% and the inhibition (Rattus norvegicus [29]) was “inactive”. The “Decrease in SBP” value (Rattus norvegicus [30]) was 10%, the “Decrease in SBP” value (Rattus norvegicus [21]) was 18% and the SBP (Rattus norvegicus [22]) was 200 mmHg.
